The source of these data is ChEMBL document CHEMBL1152267, “Peptides based on CcdB protein as novel inhibitors of bacterial topoisomerases” (Bioorg Med Chem Lett, 2008).

Active and inactive are the calls of the source. No cut-off for these calls is given here.

Test [1] relates to Escherichia coli. In words: Inhibition of Escherichia coli DNA-gyrase assessed as DNA supercoiling activity. The essentials: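 Peptide titrated into a fixed amount of enzyme and DNA. Gyrase at 3.4 nM with relaxed DNA substrate (500 ng), 37 °C for 1 h, which fully negatively supercoils the substrate without inhibitor. Value is IC100, the lowest peptide concentration giving complete inhibition of supercoiling.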

Test [2] concerns Escherichia coli. In words: Inhibition of Escherichia coli topoisomerase 4 assessed as DNA relaxation activity. The essentials:
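ATP-dependent relaxation assay. Topo IV at 5 nM with supercoiled DNA (400 ng) at 37 °C, with peptide titrated at fixed enzyme and DNA. Value is IC100, the minimum concentration completely inhibiting relaxation.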

In the case of `CC[C@H](C)[C@H](NC(=O)CNC(=O)[C@H](Cc1c[nH]c2ccccc12)NC(=O)[C@H](Cc1ccccc1)NC(=O)[C@H](CCSC)NC(=O)[C@H](CC(C)C)NC(=O)[C@H](CC(N)=O)NC(=O)[C@@H](NC(=O)[C@H](C)NC(=O)[C@H](CC(N)=O)NC(=O)[C@H](CCCCN)NC(=O)[C@@H](NC(=O)[C@H](CC(=O)O)NC(=O)[C@H](CC(N)=O)NC(=O)[C@H](CCC(=O)O)NC(=O)[C@H](CCCNC(=N)N)NC(=O)[C@H](Cc1cnc[nH]1)NC(=O)[C@@H](N)CO)[C@@H](C)CC)[C@@H](C)CC)C(=O)O`, the IC100 in the test with Escherichia coli [1] stood at 60 µM; in the test on Escherichia coli [2], 15 µM.

As to `CC[C@H](C)[C@H](NC(=O)CNC(=O)[C@H](Cc1c[nH]c2ccccc12)NC(=O)[C@H](Cc1ccccc1)NC(=O)[C@H](CCSC)NC(=O)[C@H](CC(C)C)NC(=O)[C@H](CC(N)=O)NC(=O)[C@@H](NC(=O)[C@H](C)NC(=O)[C@H](CC(N)=O)NC(=O)[C@H](CCCCN)NC(=O)[C@@H](NC(=O)[C@H](CC(=O)O)NC(=O)[C@H](CC(N)=O)NC(=O)[C@H](CCC(=O)O)NC(=O)[C@H](CCCNC(=N)N)NC(=O)[C@H](Cc1cnc[nH]1)NC(=O)[C@H](CO)NC(=O)CCCCCNC(=O)[C@H](CC(C)C)NC(=O)[C@H](CCC(=O)O)NC(=O)[C@H](CCCNC(=N)N)NC(=O)[C@H](CO)NC(=O)[C@@H](NC(=O)[C@H](CCCCN)NC(=O)[C@H](CC(=O)O)NC(=O)[C@H](CO)NC(=O)[C@H](CC(C)C)NC(=O)[C@H](CC(C)C)NC(=O)[C@H](CCCNC(=N)N)NC(=O)CCCCCNC(=O)[C@H](CCCCN)NC(=O)[C@H](Cc1ccc(O)cc1)NC(=O)[C@@H](NC(=O)[C@H](Cc1ccc(O)cc1)NC(=O)[C@@H](NC(=O)[C@H](CCCCN)NC(=O)[C@H](Cc1ccccc1)NC(=O)[C@H](CCC(N)=O)NC(=O)[C@@H](N)CCSC)C(C)C)[C@@H](C)O)C(C)C)[C@@H](C)CC)[C@@H](C)CC)C(=O)O`, the IC100 in the test on Escherichia coli [1] was 10 µM; with Escherichia coli [2], 5 µM.

In the case of `CC[C@H](C)[C@H](NC(=O)[C@H](CCC(=O)O)NC(=O)[C@H](Cc1c[nH]c2ccccc12)NC(=O)[C@H](Cc1ccccc1)NC(=O)[C@H](CCSC)NC(=O)[C@H](CC(C)C)NC(=O)[C@H](CC(N)=O)NC(=O)[C@@H](NC(=O)[C@H](C)NC(=O)[C@H](CC(N)=O)NC(=O)[C@H](CCCCN)NC(=O)[C@@H](NC(=O)[C@H](CC(=O)O)NC(=O)[C@H](CC(N)=O)NC(=O)[C@H](CCC(=O)O)NC(=O)[C@H](CCCNC(=N)N)NC(=O)[C@H](Cc1cnc[nH]1)NC(=O)[C@H](CO)NC(=O)CCCCCNC(=O)[C@H](CC(C)C)NC(=O)[C@H](CCC(=O)O)NC(=O)[C@H](CCCNC(=N)N)NC(=O)[C@H](CO)NC(=O)[C@@H](NC(=O)[C@H](CCCCN)NC(=O)[C@H](CC(=O)O)NC(=O)[C@H](CO)NC(=O)[C@H](CC(C)C)NC(=O)[C@H](CC(C)C)NC(=O)[C@H](CCCNC(=N)N)NC(=O)CCCCCNC(=O)[C@H](CCCCN)NC(=O)[C@H](Cc1ccc(O)cc1)NC(=O)[C@@H](NC(=O)[C@H](Cc1ccc(O)cc1)NC(=O)[C@@H](NC(=O)[C@H](CCCCN)NC(=O)[C@H](Cc1ccccc1)NC(=O)[C@H](CCC(N)=O)NC(=O)[C@@H](N)CCSC)C(C)C)[C@@H](C)O)C(C)C)[C@@H](C)CC)[C@@H](C)CC)C(=O)O`, the result in the test on Escherichia coli [1] was inactive. The IC100 in the test on Escherichia coli [2] came out at 5 µM.

As to `CC[C@H](C)[C@H](NC(=O)CNC(=O)[C@H](Cc1c[nH]c2ccccc12)NC(=O)[C@H](Cc1ccccc1)NC(=O)[C@H](CCSC)NC(=O)[C@H](CC(C)C)NC(=O)[C@H](CC(N)=O)NC(=O)[C@@H](NC(=O)[C@H](C)NC(=O)[C@H](CC(N)=O)NC(=O)[C@H](CCCCN)NC(=O)[C@@H](NC(=O)[C@H](CC(=O)O)NC(=O)[C@H](CC(N)=O)NC(=O)[C@H](CCC(=O)O)NC(=O)[C@H](CCCNC(=N)N)NC(=O)[C@H](Cc1cnc[nH]1)NC(=O)[C@H](CO)NC(=O)[C@H](CC(C)C)NC(=O)[C@H](CC(=O)O)NC(=O)[C@H](C)NC(=O)[C@@H](NC(=O)[C@H](CCC(=O)O)NC(=O)[C@H](CCC(=O)O)NC(=O)CNC(=O)[C@@H](NC(=O)[C@@H](NC(=O)[C@H](CO)NC(=O)[C@@H](NC(=O)[C@@H]1CCCN1C(=O)[C@@H](NC(=O)[C@H](CO)NC(=O)[C@H](C)NC(=O)[C@@H](N)CCSC)C(C)C)C(C)C)C(C)C)[C@@H](C)CC)C(C)C)[C@@H](C)CC)[C@@H](C)CC)C(=O)O`, the result in the test with Escherichia coli [1] and in the test with Escherichia coli [2] was inactive.

For the molecule `CC[C@H](C)[C@H](NC(=O)CNC(=O)[C@H](Cc1c[nH]c2ccccc12)NC(=O)[C@H](Cc1ccccc1)NC(=O)[C@H](CCSC)NC(=O)[C@H](CC(C)C)NC(=O)[C@H](CC(N)=O)NC(=O)[C@@H](NC(=O)[C@H](C)NC(=O)[C@H](CC(N)=O)NC(=O)[C@H](CCCCN)NC(=O)[C@@H](NC(=O)[C@H](CC(=O)O)NC(=O)[C@H](CC(N)=O)NC(=O)[C@H](CCC(=O)O)NC(=O)[C@H](CCCNC(=N)N)NC(=O)[C@H](Cc1cnc[nH]1)NC(=O)[C@H](CO)NC(=O)CCCCCNC(=O)[C@H](CCCCN)NC(=O)[C@H](Cc1ccc(O)cc1)NC(=O)[C@@H](NC(=O)[C@H](Cc1ccc(O)cc1)NC(=O)[C@@H](NC(=O)[C@H](CCCCN)NC(=O)[C@H](Cc1ccccc1)NC(=O)[C@H](CCC(N)=O)NC(=O)[C@@H](N)CCSC)C(C)C)[C@@H](C)O)[C@@H](C)CC)[C@@H](C)CC)C(=O)O`, the IC100 is 40 µM in the test with Escherichia coli [1] and 15 µM with Escherichia coli [2].
